Structures are written as SMILES.

These results are taken from ChEMBL document CHEMBL1123174, “Inhibitors of Bacillus subtilis DNA polymerase III. Influence of modifications in the pyrimidine ring of anilino- and (benzylamino)pyrimidines” (J Med Chem, 1986).

Assay [1] concerns the target T1, DNA polymerase III PolC-type (Bacillus subtilis (strain 168), UniProt P13267). The assay can be described thus: Compound was tested for its inhibitory activity against Bacillus subtilis […] using DNA Polymerase assay; IA=Inactive. The method, boiled down: (§1)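 B. subtilis DNA polymerase III assayed as a truncated reaction: the nucleotide competing with the inhibitor class (dGTP or dATP) was omitted from the mix.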

The target in assay [2] is T1, DNA polymerase III PolC-type. The assay can be described thus: Compound was tested for its inhibitory activity against Bacillus subtilis DNA topoisomerase III using DNA Polymerase assay. In short, it runs like this: as §1
Assay [3] shares this target. Briefly: Compound was tested for its inhibitory activity against DNA topoisomerase III Polymerase III using DNA Polymerase assay; IA=Inactive. The method, boiled down:
as §1

Assay [4] has the same target. Briefly: Concentration producing 50% inhibition of Bacillus subtilis DNA polymerase III in the absence of dATP using DNA Polymerase assay; NA=Inactive. In short, it runs like this: as §1
For assay [5] the target is unchanged. Briefly: Concentration producing 50% inhibition of Bacillus subtilis DNA polymerase III in the absence of dGTP using DNA Polymerase assay. The conditions noted are these: read-out: Ki. The method, boiled down:
as §1

Assay [6] shares this target. The assay can be described thus: Concentration producing 50% inhibition of Bacillus subtilis […] in the absence using DNA Polymerase assay.
Assay [7] shares this target. Briefly: Concentration producing 50% inhibition of Bacillus subtilis DNA polymerase III in the absence of dATP using DNA Polymerase assay; NA= Inactive. The method, boiled down:
as §1

Assay [8] has the same target. Briefly: Concentration producing 50% inhibition of Bacillus subtilis […] in the presence of dATP using DNA Polymerase assay.
Assay [9] shares this target. Briefly: Concentration producing 50% inhibition of Bacillus subtilis […] in the presence of dGTP using DNA Polymerase assay.

T1 sequence (P13267 whole entry, the tested form may be a part): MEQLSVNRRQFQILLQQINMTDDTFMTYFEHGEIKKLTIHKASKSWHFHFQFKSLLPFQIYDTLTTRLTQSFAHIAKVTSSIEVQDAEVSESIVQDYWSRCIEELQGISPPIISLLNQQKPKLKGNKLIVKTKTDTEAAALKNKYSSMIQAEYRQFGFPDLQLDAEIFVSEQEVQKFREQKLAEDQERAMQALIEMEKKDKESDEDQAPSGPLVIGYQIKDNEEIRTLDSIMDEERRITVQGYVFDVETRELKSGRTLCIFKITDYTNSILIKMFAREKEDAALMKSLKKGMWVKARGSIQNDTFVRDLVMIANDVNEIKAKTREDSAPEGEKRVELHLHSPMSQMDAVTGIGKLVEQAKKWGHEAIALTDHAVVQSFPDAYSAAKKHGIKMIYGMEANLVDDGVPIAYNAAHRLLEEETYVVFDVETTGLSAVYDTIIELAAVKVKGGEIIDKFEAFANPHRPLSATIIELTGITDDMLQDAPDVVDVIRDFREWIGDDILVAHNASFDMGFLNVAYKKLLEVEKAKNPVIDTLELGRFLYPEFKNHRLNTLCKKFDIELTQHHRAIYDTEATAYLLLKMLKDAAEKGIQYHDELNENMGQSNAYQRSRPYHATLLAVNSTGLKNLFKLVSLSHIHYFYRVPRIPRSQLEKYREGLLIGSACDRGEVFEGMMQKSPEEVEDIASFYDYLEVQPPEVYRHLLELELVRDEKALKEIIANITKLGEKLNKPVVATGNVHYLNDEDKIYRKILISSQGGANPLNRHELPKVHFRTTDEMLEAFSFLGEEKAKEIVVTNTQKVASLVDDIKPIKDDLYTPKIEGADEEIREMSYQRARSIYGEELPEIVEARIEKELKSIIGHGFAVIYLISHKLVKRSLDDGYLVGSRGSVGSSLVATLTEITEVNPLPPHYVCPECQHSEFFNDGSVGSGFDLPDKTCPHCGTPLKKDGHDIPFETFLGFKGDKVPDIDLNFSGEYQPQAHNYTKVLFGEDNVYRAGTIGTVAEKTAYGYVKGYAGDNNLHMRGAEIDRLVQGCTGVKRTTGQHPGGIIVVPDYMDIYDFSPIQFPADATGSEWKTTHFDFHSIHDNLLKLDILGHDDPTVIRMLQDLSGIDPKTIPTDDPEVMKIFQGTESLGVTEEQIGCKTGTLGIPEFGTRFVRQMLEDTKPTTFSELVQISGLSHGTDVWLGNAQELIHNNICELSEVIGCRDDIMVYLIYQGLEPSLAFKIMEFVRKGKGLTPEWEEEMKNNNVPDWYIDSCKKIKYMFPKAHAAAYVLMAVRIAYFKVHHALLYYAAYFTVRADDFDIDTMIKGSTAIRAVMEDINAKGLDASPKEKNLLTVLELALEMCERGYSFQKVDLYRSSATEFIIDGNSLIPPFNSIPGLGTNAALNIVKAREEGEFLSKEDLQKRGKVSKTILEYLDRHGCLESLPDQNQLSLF

Regarding `Cc1ccc(Nc2nc(O)nc(O)c2N=O)cc1`, the Ki entry in assay [1] is “Not Active”.

For `Nc1nc(Cl)cc(NCc2ccccc2)n1`, the Ki in assay [2] was 17 µM.

For the molecule `O=Nc1c(O)nc(O)nc1NCc1ccccc1`, in [3], the Ki entry is “Not Active”.

On to `Nc1nc(NCc2ccccc2)cc(SCc2ccccc2)n1`, for which the Ki result in assay [4] is given as “Not Active”.

`O=c1[nH]c(NCc2ccccc2)c(I)c(=O)[nH]1`: the IC50 in [5] came out at 9 µM.

In the case of `Oc1nc(O)c(Br)c(NCc2ccccc2)n1`, in [5], the IC50 was found to be 9 µM.

Consider `CCc1c(O)nc(O)nc1Nc1ccc(C)cc1`, for which the Ki result in assay [4] is given as “Not Active”.

Regarding `Cc1ccc(Nc2[nH]c(=O)[nH]c(=O)c2C)cc1`, the IC50 in assay [5] was found to be 1580 µM.

In turn, `Cc1c(O)nc(O)nc1NCc1ccccc1` yielded a Ki in [6] of 436 µM.

For the molecule `CCc1c(O)nc(O)nc1NCc1ccccc1`, the IC50 in assay [5] was 2820 µM.

As for `Nc1nc(NCc2ccccc2)cc(SCc2ccc(Cl)cc2)n1`, the Ki result in [7] is recorded as “Not Active”.

On to `Nc1nc(O)cc(NCc2ccccc2)n1`, for which the Ki in assay [8] amounted to 33 µM.

For the molecule `O=c1nc(NCc2ccccc2)[nH]c(=O)[nH]1`, the IC50 in assay [5] worked out at 20 µM.

As to `Cc1ccc(Nc2nc(=O)[nH]c(=O)[nH]2)cc1`, the IC50 in assay [5] amounted to 70 µM.

With `Nc1nc(O)cc(Nc2ccc3c(c2)CCC3)n1`, the Ki in [8] stood at 2 µM.

On to `Cc1ccc(Nc2nc(O)nc(O)c2Br)cc1`, for which the IC50 in [5] worked out at 14 µM.

`Oc1cc(Nc2ccc3c(c2)CCC3)nc(O)n1`: the Ki in [9] worked out at 0.4 µM.

Consider `O=c1cc(NCc2ccccc2)[nH]c(=O)[nH]1`, for which the Ki in [9] is 7.5 µM.
